The test system of test [1] is L1210. In words: Concentration required for the 50% inhibition of growth of L1210 mouse leukemia cells in culture. In kind it is functional, cell-based. The method, boiled down: (§1)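 10^5 mycoplasma-free L1210 or CCRF-CEM cells grown 48 h in RPMI 1640 with 10% fetal calf serum containing compound, then counted. Value is concentration giving 50% growth inhibition. Compounds were purified by preparative TLC until no FUrd was detectable by HPLC. Highest concentration noted was 10^-4 M.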

For test [2], the system named is CCRF-CEM. In words: Concentration required for the 50% inhibition of growth of CCRF-CEM human leukemia cells in culture. In kind it is functional, cell-based. In a few lines:
as §1

For test [3], the system named is Mus musculus. Nature of the test: Mortality rate was measured at a dose of 150 mg/kg. The format is functional. The method, boiled down:
(§2)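 Female DBA/2 mice (18–22 g), groups of five, implanted ip on day 0 with 10^5 L1210 leukemia cells. Compound dissolved in PBS and given ip daily on days 1–5 (q.d. 1–5). Controls received PBS. Mice were weighed on days 1 and 7. Read-outs were mean mortality and percent increase in life span.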

Test [4] concerns Mus musculus. In words: Mortality rate was measured at a dose of 100 mg/kg. In kind it is functional. The method, boiled down:
as §2

In test [5] the test system is Mus musculus. In words: Percent increase in life span(ILS) was measured in mice at a dose of 150 mg/kg. In kind it is functional. In a few lines:
as §2

Test [6] relates to L1210. In words: Antitumor activity against L1210 leukemia cells in mice at a dose of 100 mg/kg (ip) expressed as change in the body weight after 7 days. The format is functional, Mus musculus. In a few lines: (§3)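 Female DBA/2 mice (18–22 g), groups of five, implanted ip with 10^5 L1210 cells on day 0. Compound in PBS given ip (0.2 mL) once daily days 1–5. Controls got PBS. Mice weighed on days 1 and 7. Weight change expressed as percentage of initial weight.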

The test system of test [7] is Mus musculus. In words: Mortality rate was measured at a dose of 250 mg/kg. In kind it is functional. In a few lines: as §2
The test system of test [8] is Mus musculus. In words: Percent increase in life span(ILS) was measured in mice at a dose of 100 mg/kg. In kind it is functional. The method, boiled down: as §2
Test [9] deals with L1210. In words: Antitumor activity against L1210 leukemia cells in mice at a dose of 250 mg/kg (ip) expressed as change in the body weight after 7 days. In kind it is functional, Mus musculus. In a few lines: as §3
The subject of test [10] is L1210. In words: Antitumor activity against L1210 leukemia cells in mice at a dose of 150 mg/kg (ip) expressed as change in the body weight after 7 days. The format is functional, Mus musculus. The method, boiled down: as §3
For test [11], the system named is Mus musculus. Nature of the test: Percent increase in life span(ILS) was measured in mice at a dose of 250 mg/kg. In kind it is functional. The method, boiled down:
as §2

In test [12] the test system is CCRF-CEM. In words: Concentration required for the 50% inhibition of growth of CCRF-CEM human leukemia cells in culture; No growth inhibition was observed at a concentration of 10^-4 M. The format is functional, cell-based. The method, boiled down:
as §1

The subject of test [13] is L1210. In words: Concentration required for the 50% inhibition of growth of L1210 mouse leukemia cells in culture; No growth inhibition was observed at a concentration of 10^-4 M. In kind it is functional, cell-based. In a few lines: as §1

With `Cc1ccc(S(=O)(=O)OC[C@H]2OC(n3cc(F)c(=O)[nH]c3=O)[C@H](O)[C@@H]2O)cc1` (some centres not stated), the IC50 in the test on L1210 [1] was determined as 0.46 µM; in the test on CCRF-CEM [2], 1.8 µM.
`O=c1[nH]c(=O)n(C2O[C@H](CCl)[C@@H](O)[C@H]2O)cc1F` (some centres not stated) had an IC50 in the test on L1210 [1] of 3.4 µM. In addition, the “Mean day of death” value in the test on Mus musculus [3] worked out at 16 days; with Mus musculus [7], 17.4 days. The compound also had a Mean survival time in the test with Mus musculus [4] of 15.6 days. In addition, in the test with Mus musculus [5], the ILS at 150 mg/kg stood at 51%. In addition, the “Change of body weight” value is listed as -0.8% in the test with L1210 [6], -4.6% in the test on L1210 [9] and -3.5% in the test on L1210 [10]. Further, in the test with Mus musculus [8], the ILS at 100 mg/kg was 47%. In the test on Mus musculus [11], this compound had an ILS at 250 mg/kg of 64%.
As for `NC[C@H]1OC(n2cc(F)c(=O)[nH]c2=O)[C@H](O)[C@@H]1O` (some centres not stated), the IC50 in the test on L1210 [1] amounted to 8.7 µM; with CCRF-CEM [2], 49 µM. Moreover, the “Mean day of death” value with Mus musculus [3] amounted to 12.8 days; with Mus musculus [7], 13.6 days. Besides, the Mean survival time in the test with Mus musculus [4] is 12.4 days. This compound registered an ILS at 150 mg/kg in the test on Mus musculus [5] of 19%. Besides, the results for the “Change of body weight” value with L1210 [6], in the test on L1210 [9] and with L1210 [10] were 1.8%, -0.9% and -5.5%, respectively. In the test on Mus musculus [8], this compound returned an ILS at 100 mg/kg of 17%. In the test on Mus musculus [11], this compound gave an ILS at 250 mg/kg of 28%.
On to `O=c1[nH]c(=O)n([C@@H]2O[C@H](CO)[C@@H](O)[C@H]2O)cc1F` [5-FLUOROURIDINE], for which the IC50 in the test with L1210 [1] worked out at 0.005 µM; in the test with CCRF-CEM [2], 0.05 µM.
On to `CS(=O)(=O)OC[C@H]1OC(n2cc(F)c(=O)[nH]c2=O)[C@H](O)[C@@H]1O` (some centres not stated), for which the IC50 in the test on L1210 [1] worked out at 0.32 µM; with CCRF-CEM [2], 0.66 µM. Moreover, the “Mean day of death” value in the test with Mus musculus [3] is 14.8 days; with Mus musculus [7], 16.8 days. The compound also registered a Mean survival time in the test with Mus musculus [4] of 13.4 days. The compound also displayed an ILS at 150 mg/kg in the test on Mus musculus [5] of 40%. The “Change of body weight” value in the test on L1210 [6] was 0%; in the test on L1210 [9] it was -1.7%; in the test with L1210 [10] it was 1.3%. This compound yielded an ILS at 100 mg/kg with Mus musculus [8] of 26%. Further, in the test on Mus musculus [11], the ILS at 250 mg/kg turned out to be 58%.
As to `O=c1[nH]c(=O)n(C2O[C@H](CI)[C@@H](O)[C@H]2O)cc1F` (some centres not stated), the figures for the IC50 in the test with L1210 [1] and with CCRF-CEM [2] were 5 µM and 27 µM, respectively. Besides, the “Change of body weight” value with L1210 [6] is recorded as 0%.
Take `[N-]=[N+]=NC[C@H]1OC(n2cc(F)c(=O)[nH]c2=O)[C@H](O)[C@@H]1O` (some centres not stated): the values for the IC50 in the test on L1210 [1] and in the test on CCRF-CEM [2] were 170 µM and 350 µM, respectively.
As for `O=c1[nH]c(=O)n(C2O[C@H](CF)[C@@H](O)[C@H]2O)cc1F` (some centres not stated), the IC50 in the test with L1210 [1] is 29 µM; with CCRF-CEM [2], 140 µM. The “Mean day of death” value came out at 13.8 days in the test with Mus musculus [3] and 16.8 days in the test on Mus musculus [7]. In addition, the Mean survival time in the test with Mus musculus [4] worked out at 14 days. Also, the ILS at 150 mg/kg in the test on Mus musculus [5] came to 30%. Also, the entries for the “Change of body weight” value with L1210 [6], in the test on L1210 [9] and in the test on L1210 [10] were -5.6%, 2.3% and 0.9%, respectively. The same compound gave an increase in lifespan (ILS) at 100 mg/kg with Mus musculus [8] of 32%. This compound also displayed an ILS at 250 mg/kg in the test on Mus musculus [11] of 58%.
For the compound `O=c1[nH]c(=O)n(C2O[C@H](CBr)[C@@H](O)[C@H]2O)cc1F` (some centres not stated), the figures for the IC50 with L1210 [1] and in the test with CCRF-CEM [2] were 0.8 µM and 3.1 µM, respectively. Besides, the “Mean day of death” value was determined as 15 days in the test with Mus musculus [3] and 14.2 days in the test with Mus musculus [7]. Besides, the Mean survival time with Mus musculus [4] was 14.2 days. Besides, in the test on Mus musculus [5], the ILS at 150 mg/kg was 41%. Besides, the “Change of body weight” value is recorded as 1.7% with L1210 [6] and -1.8% with L1210 [9]. The same compound showed an ILS at 100 mg/kg with Mus musculus [8] of 34%. The compound further gave an ILS at 250 mg/kg in the test on Mus musculus [11] of 34%.
Take `C[C@H]1O[C@@H](n2cc(F)c(=O)[nH]c2=O)[C@H](O)[C@@H]1O` [DOXIFLURIDINE]: the half-maximal inhibitory concentration (IC50) with L1210 [1] was 3.6 µM; with CCRF-CEM [2] it was 22 µM. The “Mean day of death” value with Mus musculus [3] was found to be 12 days; with Mus musculus [7], 12.8 days. For the same compound, the Mean survival time with Mus musculus [4] was 11.4 days. The ILS at 150 mg/kg with Mus musculus [5] worked out at 13%. The “Change of body weight” value with L1210 [6] is listed as 5.7%; with L1210 [9] it was 0%; in the test with L1210 [10] it was 4.8%. In the test on Mus musculus [8], this compound showed an ILS at 100 mg/kg of 8%. The ILS at 250 mg/kg with Mus musculus [11] was found to be 20%.
As to `O=c1[nH]c(=O)n(C2O[C@H](CO[N+](=O)[O-])[C@@H](O)[C@H]2O)cc1F` (some centres not stated), the IC50 entry with CCRF-CEM [12] and in the test with L1210 [13] was “No inhibition” in each case.
For `O=c1[nH]cc(F)c(=O)[nH]1` [FLUOROURACIL], the IC50 turned out to be 0.5 µM in the test on L1210 [1] and 5 µM in the test with CCRF-CEM [2].

Usually IC50 stands for the concentration that gives 50% inhibition. High values mean weaker potency, low ones greater potency. As a reminder, the ILS is how much longer treated animals lived than controls. Lower therefore signals little gain in survival.
